From publication PMC2610486 (Bioorganic & medicinal chemistry, 2008)

How the values were obtained:
[1] = biological target: T1, Cyp4F2 (tocopherol-ω-hydroxylase) (Homo sapiens, UniProt P78329); assay: Inhibition of γ-tocopherol metabolism; type: cell-based; details: HepG2 cells; at concentrations as low as 250 nM
T1 sequence (P78329 5-520): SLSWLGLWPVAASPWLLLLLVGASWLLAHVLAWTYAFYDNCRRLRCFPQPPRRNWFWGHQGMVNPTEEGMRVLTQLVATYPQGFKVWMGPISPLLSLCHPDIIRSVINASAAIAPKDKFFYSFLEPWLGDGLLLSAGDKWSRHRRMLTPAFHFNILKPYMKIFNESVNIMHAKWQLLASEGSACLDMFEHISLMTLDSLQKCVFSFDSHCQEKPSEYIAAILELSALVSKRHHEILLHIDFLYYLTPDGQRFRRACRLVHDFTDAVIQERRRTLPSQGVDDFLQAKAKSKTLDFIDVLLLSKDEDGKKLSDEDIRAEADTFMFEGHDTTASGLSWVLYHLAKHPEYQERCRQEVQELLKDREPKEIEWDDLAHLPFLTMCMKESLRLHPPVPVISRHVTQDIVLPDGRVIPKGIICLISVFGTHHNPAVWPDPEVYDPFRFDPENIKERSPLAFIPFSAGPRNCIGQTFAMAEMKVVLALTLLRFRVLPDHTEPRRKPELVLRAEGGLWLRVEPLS

HepG2 cells = type: cell-based, human; details: HepG2 cultures
tocopherol ω-hydroxylase = assay: Tissue enrichment in δ-tocopherol in mice fed δ-tocopherol with or without 1; type: in vivo, mouse
How it was run: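 Two groups of three male FVB/N mice were fed 10 days on ground chow with δ-tocopherol (6000 mg/kg diet), with or without test compound (500 mg/kg diet). Compound in ethanol and δ-tocopherol were premixed in diglyceride oil, then added to chow. Mice were fasted 5 h and euthanised. Plasma, liver and bile tocopherols were measured by GC-MS with d9-α-tocopherol internal standard. Results are δ-/α-tocopherol ratios, given as means and SD.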

CYP3A4 = CYP3A4 (Homo sapiens, UniProt P08684); assay: Testosterone-6-hydroxylase activity in HepG2/C3A cell culture; type: cell-based; details: HepG2/C3A cultures; 50 µM testosterone, 48 hr
CYP3A4, sequence (P08684 whole entry): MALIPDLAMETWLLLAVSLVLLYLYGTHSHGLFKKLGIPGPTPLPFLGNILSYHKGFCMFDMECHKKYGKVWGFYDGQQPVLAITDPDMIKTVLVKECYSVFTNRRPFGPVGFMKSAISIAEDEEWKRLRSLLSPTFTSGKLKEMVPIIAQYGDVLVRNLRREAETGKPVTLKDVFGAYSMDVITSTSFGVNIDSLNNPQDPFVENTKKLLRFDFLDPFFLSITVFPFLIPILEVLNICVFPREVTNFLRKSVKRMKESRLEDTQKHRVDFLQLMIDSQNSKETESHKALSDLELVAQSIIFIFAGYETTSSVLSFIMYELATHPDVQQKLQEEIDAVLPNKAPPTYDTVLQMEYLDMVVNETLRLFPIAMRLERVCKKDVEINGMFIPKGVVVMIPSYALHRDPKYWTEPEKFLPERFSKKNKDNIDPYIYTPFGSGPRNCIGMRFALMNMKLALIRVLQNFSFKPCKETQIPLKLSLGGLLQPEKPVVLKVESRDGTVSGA
How it was run: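 Confluent HepG2 cultures were pre-incubated 4 h with test compound or ethanol control, then 50 µM testosterone was added. After 48 h incubation, medium was extracted with ethyl acetate and 6-hydroxytestosterone, as its trimethylsilyl ether, was quantified by GC-MS. Results are percent inhibition, given as means and standard deviation.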

[2] = male FVB/N mice, 500 mg 1 per kg diet with δ-tocopherol 6000 mg per kg diet, 10 days, P<0.05

Row | Inhibition of γ-tocopherol metabolism [1] | Effect on total cell protein (HepG2 cells) | Morphology of monolayers (HepG2 cells) | Effect on testosterone-6-hydroxylase (CYP3A4) activity (qualitative) (CYP3A4) | SMILES | Level of δ-tocopherol in mice (tocopherol ω-hydroxylase; 1 at 500 mg per kg of diet that also contained δ-tocopherol) | Change in δ-tocopherol / α-tocopherol ratio in bile (tocopherol ω-hydroxylase; [2]) | Change in δ-tocopherol / α-tocopherol ratio in liver (tocopherol ω-hydroxylase; [2]) | Effect on α-tocopherol status (tocopherol ω-hydroxylase; mice fed δ-tocopherol with or without 1)
1 | complete inhibition | no effect | normal | inhibited | Cc1c(C)c2c(c(C)c1O)CC[C@@](C)(CCCCCCCCCn1ccnc1)O2 [Compound 1, (R)-2-(9-(1H-imidazol-1-yl)nonyl)-2,5,7,8-tetramethylchroman-6-ol] | raised | tripled | doubling | no evidence that α-tocopherol status was affected
2 |  |  |  | inhibited | Cc1c(C)c2c(c(C)c1O)CC[C@@](C)(CCCCCCCCCn1cncn1)O2 [Compound 2, (R)-2-(9-(1H-1,2,4-triazol-1-yl)nonyl)-2,5,7,8-tetramethylchroman-6-ol] |  |  |  | 
3 |  |  |  | inhibited | Cc1c(C)c2c(c(C)c1O)CC[C@@](C)(CCCCCCCCCn1ccnn1)O2 [Compound 3, (R)-2-(9-(1H-1,2,3-triazol-1-yl)nonyl)-2,5,7,8-tetramethylchroman-6-ol] |  |  |  | 
